Screening results from PubChem.
MrgX1 agonist = agonists of human MrgX1 receptor; Q96LB2; MrgX1-HEK293 cells, Fluo-4 calcium fluorescence, agonist mode; hits give high values; B-score at 10 µM; 310,000 compounds, 0.44% hits; AID 588627;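 active = calcium response B-score plate-corrected fluorescence ratio at least 3 library SD, with starting fluorescence B-score inside 5 SD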
Target sequence (Q96LB2 whole entry, looked up): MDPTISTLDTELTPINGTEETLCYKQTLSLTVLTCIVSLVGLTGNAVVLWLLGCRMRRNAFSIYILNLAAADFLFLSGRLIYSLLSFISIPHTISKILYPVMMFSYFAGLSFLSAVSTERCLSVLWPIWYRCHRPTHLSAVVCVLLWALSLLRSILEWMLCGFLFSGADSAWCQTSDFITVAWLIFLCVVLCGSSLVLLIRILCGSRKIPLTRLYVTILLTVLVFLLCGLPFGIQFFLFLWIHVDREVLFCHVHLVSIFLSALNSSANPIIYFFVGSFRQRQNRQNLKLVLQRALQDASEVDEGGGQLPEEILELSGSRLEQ
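times = overnight plating, then 30 min 37 °C plus 30 min room-temperature dye loading | assay system = stable human MrgX1 HEK293 cell line | input = fifteen thousand cells per well | signal = kinetic calcium dye fluorescence, Fluo-4 NW | dosing = compound delivered in addition one of three | read-out = B-scored fluorescence response ratio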
MrgX1 antagonist = human MrgX1 receptor antagonism, primary screen | B-score at 10 µM | AID 588676 | 310,000 compounds, 1.3% hits | MRGX1-HEK293 calcium flux, Fluo-4, BAM8-22 antagonism; hits give low values;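 active = calcium-response B-score plate-corrected more than 3 library SD below zero, starting fluorescence within 5 deviations, no agonist response on first addition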;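 note: peak minus trough fluorescence over baseline after final BAM8-22 challenge near maximal dose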
RGS4 pot = potentiators or activators of RGS4 | HEK293 M3R/inducible RGS4, carbachol calcium flux Fluo4; hits give low values | B-score at 10 µM | 310,000 compounds, 0.92% hits | AID 463111;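 active = B-score of the integrated calcium signal more than 4 SD below the library mean, with starting fluorescence not abnormally high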;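 note: negative B-score means reduced calcium response which marks RGS4 activation or potentiation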
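System – HEK293 FlpIn-TREx cells, stable M3R, doxycycline-inducible RGS4 · Reagent – ECmax carbachol challenge · Times – compound preincubation 20 min at room temperature before agonist · Technique – Fluo4 fluorescence kinetic imaging of calcium · Measure – B score of integrated Fluo4 ratio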
MrgX1 allo act = allosterically activates human MrgX1 receptor signaling. B-score at 10 µM. 310,000 compounds, 0.63% hits. AID 588675. Q96LB2. MrgX1-HEK293, Fluo-4 calcium flux, FDSS; hits give high values;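 active = plate-corrected calcium response at least 3 library SD above typical, normal starting fluorescence, not activating the receptor alone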;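 note: compound read alongside a low EC10 to EC30 dose of BAM8-22 agonist; peak minus trough fluorescence over baseline measured at the second addition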
RGS4 block = human RGS4 inhibition. HEK293 M3R/RGS4 inducible, Fluo-4 calcium flux; hits give high values; triggered by carbachol at its EC20. B-score at 10 µM. 310,000 compounds, 0.45% hits;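 active = B-score, a plate-corrected calcium signal, over three deviations above library mean, with baseline fluorescence within five deviations of library mean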;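 note: RGS4 expression induced by doxycycline in cells with stable M3 receptor; B-score is computed from the integrated fluorescence ratio over baseline after carbachol; higher B-score means a larger calcium signal and so more RGS4 inhibition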
Target sequence (P49798 whole entry, looked up): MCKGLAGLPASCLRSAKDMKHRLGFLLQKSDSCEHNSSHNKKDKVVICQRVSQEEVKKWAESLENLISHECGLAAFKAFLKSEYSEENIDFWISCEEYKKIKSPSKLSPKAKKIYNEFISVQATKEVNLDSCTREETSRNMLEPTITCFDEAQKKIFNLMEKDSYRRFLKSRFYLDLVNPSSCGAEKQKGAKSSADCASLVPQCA
RGS4 block valid = RGS4 inhibitor validation; shares compounds with RGS4 block; HEK293 M3R/RGS4, carbachol calcium Fluo-4 fluorescence; carbachol added at its EC20; 0 = buffer wells, 100 = carbachol control; calcium response, % at 10 µM; 1,700 compounds, 65% hits; AID 492999;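 active = duplicate-averaged calcium response above the buffer-only control mean plus 5 SD of those controls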;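 note: integrated fluorescence ratio F max minus min over baseline F0; higher response in RGS4-induced cells means RGS4 inhibition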
M3R Ca ctr = checks RGS4 inhibitor effects in non-induced HEK293 M3R cells. shares compounds with RGS4 block. carbachol calcium Fluo-4; submaximal (EC20) carbachol stimulus; buffer wells 0%, carbachol control wells 100%. activity (percent), % at 10 µM. 1,900 compounds, 20% hits; call rule not given here;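 note: RGS4 induction absent so cells express M3R without RGS4; higher means more calcium signal and flags a non-specific hit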
RGS4 inh ctr2 = second RGS4 inhibitor counter-screen in uninduced cells lacking carbachol | shares compounds with RGS4 block | HEK293 M3R/RGS4 non-induced, Fluo-4 calcium, no carbachol; normalised: buffer wells 0%, carbachol wells 100% | calcium response (agonist-mode artifact), % at 10 µM | 1,900 compounds, 22% hits | AID 493001;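 active = duplicate-averaged calcium rise in uninduced cells above buffer wells' mean plus 5 SD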
A number is an active result; 0 = inactive; - = no result given. Most compounds without a hit are left out; they make up all but 3.5% or so of the library.

SMILES	MrgX1 agonist	MrgX1 antagonist	RGS4 pot	MrgX1 allo act	RGS4 block	RGS4 block valid	M3R Ca ctr	RGS4 inh ctr2
O=Cc1ccc(-n2nncc2-c2ccc([N+](=O)[O-])cc2)cc1	0	0	0	0	7.4	42%	66%	0
CCCCn1c(SCC(=O)NCc2ccco2)nc2ccc(N3CCOCC3)cc2c1=O	0	0	0	0	5.01	0	0	0
O=C(/C=C/c1cccc([N+](=O)[O-])c1)c1cccs1	35	0	0	0	4.8	0	0	0
O=C(Nc1ccccc1)Nc1ccno1	0	0	0	0	0	-	-	-
CCc1ccc2nc(NC(=O)c3cc(C)on3)sc2c1	0	0	0	0	6.4	25%	36%	0
Cc1ccc(-c2cc(C(=O)N/N=C/c3c[nH]c4ccccc34)[nH]n2)cc1	-	-	0	-	0	0	0	0
O=C(NNC(=S)Nc1ccccc1)c1cccs1	0	0	0	0	0	-	-	-
COc1ccc(C(CNC(=O)C(C)(C)Oc2ccc(Cl)cc2)N2CCCCC2)cc1 (configuration not stated)	0	0	0	0	0	-	-	-
Cn1c(CCNC(=O)c2ccco2)nc2cc(NC(=O)c3ccco3)ccc21	0	0	0	0	0	0	0	0
S=c1[nH]nc(-c2ccncc2)n1/N=C/c1cn(-c2ccccc2)nc1-c1ccccc1	0	0	0	0	7.8	12%	41%	0
O=C(CSc1nnc(SCc2ccccc2Cl)s1)N/N=C/c1c[nH]c2ccccc12	0	0	0	0	6.79	14.5%	0	0
COC(=O)C1=C(CS(=O)(=O)c2ccc(OC)c(OC)c2)NC(=O)NC1c1ccc(O)c(OC)c1 (configuration not stated)	0	0	0	0	19.3	6.0%	0	0
Cc1nnnn1/C(=C\c1ccccc1)C(=O)OCC(=O)NC1CCCCC1	0	0	0	0	6.4	12%	0	9.0%
Cn1c(CCNC(=O)c2ccccc2)nc2cc(NC(=O)c3ccco3)ccc21	0	0	0	0	0	0	0	0
CC1CCCCN1CC(O)COCc1ccccc1 (configuration not stated)	0	0	0	0	0	-	-	-
CCC(=O)NCCc1nc2cc(NC(=O)c3ccco3)ccc2n1C	0	0	0	0	0	0	0	0
COc1cccc(/C=C/C(=O)c2cccc([N+](=O)[O-])c2)c1OC	0	0	0	0	0	-	-	-
CCOC(=O)c1cc(S(=O)(=O)NCC2CCN(Cc3cccc(C)c3)CC2)cn1C	0	0	0	0	0	-	-	-
Cc1ccc(C)c(-n2c(-c3csc(C)c3C)n[nH]c2=S)c1	0	0	0	0	0	-	-	-
O=C(OCn1ncc(Cl)c(Cl)c1=O)c1ccccc1Cl	0	0	0	0	7.4	15%	40%	0
COc1ccc(C2(c3ccc(O)cc3O)CC(c3ccccc3Cl)NC(=S)N2)cc1 (configuration not stated)	0	0	0	0	10.3	35.5%	0	0
O=C(OCc1nnc(-c2ccccc2)o1)c1cn(-c2ccccc2)nc1-c1ccccc1	0	0	0	0	0	-	-	-
CCc1nnc(N/N=C/c2ccc(N3CCC(C)CC3)c([N+](=O)[O-])c2)n1N	0	0	0	0	0	-	-	-
Nc1nnc(SCc2ccccc2Cl)s1	0	0	0	0	0	-	-	-
CCOC(=O)[C@@H]1[C@H]2COc3ccccc3[C@H]2N2C(=O)N(c3ccc(Cl)cc3)C(=O)[C@]12C	0	0	0	0	0	0	0	0
SMILES	MrgX1 agonist	MrgX1 antagonist	RGS4 pot	MrgX1 allo act	RGS4 block	RGS4 block valid	M3R Ca ctr	RGS4 inh ctr2
O=C(CCN1CCOCC1)c1ccc2c(c1)OCCO2	0	0	0	0	21	20%	0	18%
O=C(C1CCC(Cn2c(=O)[nH]c3ccccc3c2=O)CC1)N1CCN(c2ccccc2)CC1 (configuration not stated)	0	0	0	0	0	-	0	0
CSc1ccc(/C=C/C(=O)c2c(O)cc(C)oc2=O)cc1	0	0	0	0	6.1	24%	0	7.5%
CS(=O)Cc1cc(Sc2ccccc2)nc(-c2ccncc2)n1 (configuration not stated)	0	0	0	0	0	-	-	-
C/C(=N\NC(=O)C1(C)CC1(Br)Br)c1cccc(NC(=O)C(C)(C)C)c1 (configuration not stated)	0	0	0	0	0	-	-	-
CC(C)(C)N(Cc1ccccc1)C(=O)CSc1nc2ccccc2c(=O)[nH]1	0	0	0	0	0	-	-	-
Cc1cc(NC(=O)CS(=O)(=O)Cc2ccccc2)no1	0	0	0	0	0	-	-	-
Cc1cc(-c2cc(-c3ccc(Cl)cc3)nc(N)c2C#N)co1	0	0	0	0	9.79	5.0%	0	0
Cc1cc2cc(C=C(C#N)C#N)c(Cl)nc2cc1C	36	0	0	0	5.89	14.0%	0	25.0%
O=C1NC(c2ccc(-c3ccccc3[N+](=O)[O-])o2)C(C(=O)c2ccccc2)C(O)(C(F)(F)F)N1 (configuration not stated)	0	0	0	0	0	0	0	0
Cc1cc(N=Cc2cc(Br)ccc2O)no1	0	0	0	0	7.2	7.5%	0	0
NS(=O)(=O)c1cccc(NC(=O)COC(=O)c2cc(-c3ccc(Cl)cc3)nc3ccccc23)c1	0	0	0	0	5.6	14%	0	0
CCCC(=O)Nc1ccccc1NC(=O)c1ccc(OC(C)=O)cc1	0	0	0	0	0	-	-	-
O=C(CSc1nnc(SCc2ccccc2)s1)N/N=C/c1c[nH]c2ccccc12	-	-	0	-	0	0	0	0
O=C(Cc1cccs1)N1CCC(c2nc3c(nnn3Cc3ccc(F)cc3)c(=O)[nH]2)CC1	0	0	0	0	0	0	0	0
COc1ccccc1NC(=O)c1cnc(SCC(=O)NCC2CCCO2)n(C)c1=O (configuration not stated)	0	0	0	0	5.38	9.0%	0	0
Cc1ccc(-n2nc3c(=O)n(CC(=O)NCc4ccccc4)nc(C)c3c2C)cc1	0	0	0	0	0	0	0	0
CC(=O)C1=C(O)C(=O)N(c2cc(C(C)(C)C)on2)C1c1ccc(Br)cc1 (configuration not stated)	0	0	0	0	7.77	44.0%	30.5%	0
CCCCC(=O)Nc1ccc2c(c1)nc(CCNC(=O)c1ccco1)n2C	0	0	0	0	0	-	-	-
COc1ccc(-c2nn(-c3ccccc3)cc2N)cc1	0	0	0	0	0	-	-	-
